From PubChem
Sampled rows, rich in hits. Any-hit rate of the full collection: about 3.5%.
RGS4 block: inhibitors of human RGS4; P49798; HEK293 M3R/RGS4 inducible, Fluo-4 calcium flux; active compounds read high; triggered by carbachol at its EC20; B-score at 10 µM; 310,000 tested, 0.45% active; AID 463165;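 active = B-score, a plate-corrected calcium signal, over three deviations above library mean, with baseline fluorescence within five deviations of library mean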;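 also: RGS4 expression induced by doxycycline in cells with stable M3 receptor; B-score is computed from the integrated fluorescence ratio over baseline after carbachol; higher B-score means a larger calcium signal and so more RGS4 inhibition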
Target sequence (P49798 whole entry, looked up): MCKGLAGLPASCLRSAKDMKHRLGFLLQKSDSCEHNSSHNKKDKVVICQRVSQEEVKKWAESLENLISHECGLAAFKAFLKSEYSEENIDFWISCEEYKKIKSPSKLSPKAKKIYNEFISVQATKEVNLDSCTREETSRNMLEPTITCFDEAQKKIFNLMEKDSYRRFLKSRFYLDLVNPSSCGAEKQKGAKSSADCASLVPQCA
RGS4 pot: potentiators or activators of RGS4; HEK293 M3R/inducible RGS4, carbachol calcium flux Fluo4; active compounds read low; B-score at 10 µM; 310,000 tested, 0.92% active;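 active = B-score of the integrated calcium signal more than 4 SD below the library mean, with starting fluorescence not abnormally high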;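 also: negative B-score means reduced calcium response which marks RGS4 activation or potentiation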
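Detection: kinetic calcium fluorescence imaging with Fluo4-AM dye, 2 µM / Material: HEK293 cells with stable M3R and inducible RGS4 / Schedule: recording 10 s baseline at 1 Hz, 100 s post-agonist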
MrgX1 PAM: human MrgX1 positive allosteric modulation, primary screen; Q96LB2; MrgX1-HEK293, Fluo-4 calcium flux, FDSS; active compounds read high; B-score at 10 µM; 310,000 tested, 0.63% active;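 active = plate-corrected calcium response at least 3 library SD above typical, normal starting fluorescence, not activating the receptor alone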;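 also: compound read alongside a low EC10 to EC30 dose of BAM8-22 agonist; peak minus trough fluorescence over baseline measured at the second addition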
Target sequence (Q96LB2 whole entry, looked up): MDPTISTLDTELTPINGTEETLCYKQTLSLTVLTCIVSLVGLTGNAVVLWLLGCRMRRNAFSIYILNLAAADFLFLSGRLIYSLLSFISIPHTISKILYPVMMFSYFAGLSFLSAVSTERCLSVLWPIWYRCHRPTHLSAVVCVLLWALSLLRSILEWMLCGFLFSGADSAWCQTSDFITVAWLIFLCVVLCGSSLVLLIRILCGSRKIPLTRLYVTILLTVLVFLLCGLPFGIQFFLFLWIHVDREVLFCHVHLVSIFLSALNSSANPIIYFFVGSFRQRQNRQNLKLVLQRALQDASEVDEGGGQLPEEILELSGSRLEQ
MrgX1 antag: antagonists of human MrgX1 receptor; 310,000 tested, 1.3% active; Q96LB2; B-score at 10 µM; MRGX1-HEK293 calcium flux, Fluo-4, BAM8-22 antagonism; active compounds read low;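 active = calcium-response B-score plate-corrected more than 3 library SD below zero, starting fluorescence within 5 deviations, no agonist response on first addition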;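 also: peak minus trough fluorescence over baseline after final BAM8-22 challenge near maximal dose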
MrgX1 agonist: activates human MrgX1 receptor signaling. B-score at 10 µM. Q96LB2. MrgX1-HEK293 cells, Fluo-4 calcium fluorescence, agonist mode; active compounds read high. 310,000 tested, 0.44% active. AID 588627;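 active = calcium response B-score plate-corrected fluorescence ratio at least 3 library SD, with starting fluorescence B-score inside 5 SD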
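Assay system: MrgX1-expressing HEK293 cells / Amount: fifteen thousand cells per well / Doses: test compound in the initial addition of three / Timing: cells plated overnight, dye loaded 0.5 h 37 °C, 0.5 h room temperature / Technique: kinetic calcium dye fluorescence, Fluo-4 NW / Control set: positive and negative controls per plate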
Active calls of the source: *; i = inactive; / = no result shown.

SMILES	RGS4 block	RGS4 pot	MrgX1 PAM	MrgX1 antag	MrgX1 agonist
Cc1cc(/C=C2\SC(=S)NC2=O)c(C)n1-c1ccc(O)cc1	i	i	i	i	43*
O=[N+]([O-])/C=C/c1cc2ccccc2[nH]1	i	i	i	i	41*
CCCCN(C)CCC(=O)Nc1ccc2c(c1)CCC2	i	i	i	i	i
O=Cc1cc(Br)c(OC(=O)N2CCOCC2)c(Br)c1	i	i	i	i	27*
C=CCN(C)CC/C=C1\c2ccccc2CSc2ccccc21	i	-11*	i	i	i
CCn1c(C)nc2cc(C(=O)NNC(=S)Nc3ccccc3)ccc21	i	i	i	i	i
CC(=O)c1ccc(NC(=O)c2ccc3nc(-c4ccco4)c(-c4ccco4)nc3c2)cc1	i	i	i	-6.7*	i
FC(F)(F)c1cc(N2CCN(Cc3ccccc3)CC2)c2ccccc2n1	i	i	i	i	i
Cc1cccc(C)c1OCC(O)Cn1c2ccccc2c2ccccc21 (centres undefined)	i	-7.1*	i	i	i
Cc1cc(/C=C2/SC(=S)N(c3cccc(C(F)(F)F)c3)C2=O)c(C)n1-c1cccnc1	i	i	16*	i	i
COc1ccc(N(CC(=O)N/N=C/c2cc3ccc(OC)cc3nc2Cl)S(=O)(=O)c2ccccc2)cc1	i	i	9.1*	i	i
COc1cccc(N2CCc3c(C)nc4ccc(Cl)cc4c32)c1	i	-7.5*	i	i	i
O=C(CCCn1ncn2c(cc3occc32)c1=O)NCc1cccc(Cl)c1	i	i	i	i	i
O=C(NCc1cccc(Cl)c1)c1cccc(OC2CCN(C(=O)C3CC3)CC2)c1	i	i	i	-5.6*	i
CC1=NN(c2ccccc2)C(=O)/C1=C/c1ccc(Cl)cc1	i	i	i	i	i
Cc1cc(-c2nnc(SCC(=O)Nc3cccc(Cl)c3)n2N)n[nH]1	i	i	i	i	i
COc1ccc(S(=O)(=O)O/N=C2\CCCc3ccccc32)cc1	i	i	i	-4.7*	i
CC(C)NC(=O)c1ccccc1NC(=O)/C=C/c1cccc([N+](=O)[O-])c1	i	i	i	-4.5*	i
CCOC(=O)N1CCN(S(=O)(=O)c2cccc3ccc(C)nc23)CC1	i	i	i	i	i
CCOC(=O)C1=C(C)N=c2s/c(=C/c3ccc(OCC(=O)O)cc3)c(=O)n2C1c1ccc(F)cc1 (centres undefined)	i	-8.3*	i	i	i
COc1ccc(N=Cc2c(OC)ccc3ccccc23)cc1	i	i	i	i	i
CCOC(=O)[C@@H]1[C@H]2COc3ccc(Br)cc3[C@@H]2N2C(=O)N(c3ccc(C)cc3)C(=O)[C@]12C	i	i	i	i	i
CCOc1ccc(C(=O)OCn2nnc3ccccc3c2=O)cc1OC	i	i	i	-7.6*	i
O=C(CCC(=O)OCc1cccc([N+](=O)[O-])c1)Nc1ccccc1Cl	i	i	i	i	i
O=C(NCc1ccccn1)C1CCCN(Cc2cnn(-c3ccccc3)c2-n2cccc2)C1 (centres undefined)	i	-7.3*	i	i	i
SMILES	RGS4 block	RGS4 pot	MrgX1 PAM	MrgX1 antag	MrgX1 agonist
CCOC(=O)C1=NN(C(=O)c2ccc(OC)cc2)C(O)(c2ccc(Cl)cc2)C1 (centres undefined)	i	i	i	i	48*
CCN(CC)c1ccc(/C=N/N=C(N)N)c(O)c1	i	i	7.8*	-5.5*	i
CN(C)c1ccc(C(C(=O)NC2CCCC2)N(Cc2cccnc2)C(=O)c2snc(C(N)=O)c2N)cc1 (centres undefined)	i	i	i	-6.4*	i
CCC(C)N(C(=O)COc1ccccc1C(=O)NCc1ccccc1)C1CCS(=O)(=O)C1 (centres undefined)	i	i	i	-6.2*	i
CC(C)c1ccc(OCC(=O)NC(C)c2ccccc2)cc1 (centres undefined)	i	i	i	i	i
COc1ccc(/C=C(\CC(=O)O)c2nc3ccccc3s2)cc1O	i	i	i	i	i
O=C(COc1ccc(Cl)cc1Cl)Nc1ccc(CN2CCCCC2)cc1	i	-7.1*	i	i	i
O=[N+]([O-])c1cccc(-c2csc(N/N=C/c3cccc(O)c3)n2)c1	i	i	i	i	i
CC(C)c1ccc(NC(=O)NC2(C(=O)NCc3cccnc3)CCCCC2)cc1	i	i	i	i	i
O=C(CCCN1C(=O)/C(=C/c2cccs2)SC1=S)Nc1cccnc1	i	i	i	-5.6*	i
O=C(NC(=S)NNC(=O)c1ccccc1[N+](=O)[O-])c1ccccc1	i	i	9.7*	i	i
CCOc1cc(/C=N/N=C/c2ccc(O)c(OCC)c2)ccc1O	i	i	i	i	i
CC(C)c1ccc(NC(=O)[C@@H](C)NC(=O)[C@@H]2Cc3ccccc3CN2)cc1	i	-7.4*	i	i	i
CC(C)=CCC12Oc3cc(O)ccc3C1(O)Oc1cc3c(c(O)c1C2=O)C=CC(C)(C)O3 (centres undefined)	i	-7.3*	i	i	i
CC(=O)Nc1ccc(S(=O)(=O)/N=C2/NC(=O)/C(=C\c3ccco3)S2)cc1	i	i	i	i	i
COc1cccc(C(=O)C2CCCN(CC3=Cc4cc(OC)ccc4OC3)C2)c1 (centres undefined)	i	-7*	i	i	i
O=C(NCCc1ccc(F)cc1)Nc1ccc([N+](=O)[O-])cc1	i	i	i	i	i
Cn1c(C(=O)OC(C(=O)NCc2ccco2)c2ccncc2)cc2sccc21 (centres undefined)	i	i	i	-4.7*	i
CCC(C)(C)n1nnnc1C(c1ccc(C)cc1)N1CCC(C)CC1 (centres undefined)	i	i	i	i	i
Cc1cc(C2=NNC(=NCCc3ccccc3)SC2)c(C)n1CC1CCCO1 (centres undefined)	i	i	i	i	45*
CC(=O)N1c2ccc(S(=O)(=O)N3CCCCC3)cc2CC1C(=O)NCc1ccc(N(C)C)cc1 (centres undefined)	i	i	i	i	i
O=C(CN(CCc1ccccc1)S(=O)(=O)c1ccc(Br)cc1)N/N=C/c1ccc2c(c1)OCO2	i	i	i	i	i
CCn1cc(C(=O)N2CCc3ccccc32)c(=O)c2cc(S(=O)(=O)N(C)C3CCCCC3)ccc21	i	i	i	i	i
O=C(CN(C(=O)CNC(=O)c1cccs1)c1cccc(F)c1)NC1CCCC1	i	i	i	i	i
